28 molecules from ChEMBL document CHEMBL2202980, “Anti-viral activity of (-)- and (+)-usnic acids and their derivatives against influenza virus A(H1N1)2009” (Bioorg Med Chem Lett, 2012) can be followed below.

Series [1] is described as follows: Selectivity index, ratio of CTD50 for MDCK cells to ED50 for influenza virus A/California/07/09 (H1N1) pdm09. Conditions: dog, read-out: Selectivity Index. The format is toxicity, cell-based.
The next series concerns Influenza A virus. Put plainly: Antiviral activity against Influenza virus A/California/07/09 (H1N1) pdm09 infected in MDCK cells after 48 hrs followed by incubated in chicken erythrocytes for 1 hr by hemagglutinination based end-point dilution method. The format is functional, Influenza A virus (A/California/07/2009(H1N1)). The conditions noted are these: read-out: ED50 (the source's name). The procedure, abridged:
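MDCK cells were pretreated for 1 h at 37 °C with serial twofold compound dilutions in MEM containing 2 mM arginine, 2 mM glutamine and trypsin. They were then infected and cultured at 36 °C for 48 h. Supernatant was mixed with 1% chicken erythrocytes for 1 h at room temperature. Titer was read as the end-point dilution giving hemagglutination in 50% of wells. ED50 is the concentration halving virus production versus untreated control.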

Series [2] can be described thus: Cytotoxicity against MDCK cells after 48 hrs by MTT assay. The format is cell-based, Canis lupus familiaris. The conditions noted are these: dog, read-out: CTD50. The procedure, abridged: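 MDCK monolayers were grown in MEM with 5% fetal calf serum and washed with serum-free MEM. They were exposed to serial twofold dilutions from 5 mg/ml DMSO stocks for 48 h at 37 °C. CTD50 was derived from this.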
On the technique in general: Formazan colour is commonly taken as a measure of viable cells.

The subject of series [3] is RAW264.7. Put plainly: Antiinflammatory activity in mouse RAW264.7 cells assessed as inhibition of LPS-induced iNOS protein synthesis. The format is functional, cell-based.
Series [4] deals with RAW264.7. The experiment in a line: Antiinflammatory activity in mouse RAW264.7 cells assessed as inhibition of LPS-induced TNFalpha level. The format is functional, cell-based.
Series [5] is described as follows: Selectivity index, ratio of cytotoxicity against human CEM cells to Antiviral activity against HIV1 RF. The format is toxicity, cell-based, CCRF-CEM. Conditions: read-out: Selectivity Index.

Molecules are shown by their SMILES.

Turning to `CC(N)C12CC3CC(CC(C3)C1)C2` (configuration not stated) [RIMANTADINE], in series [1], the selectivity ratio was determined as 5. The EC50 in the series with Influenza A virus (Influenza A virus, pdm09, MDCK) is 56.9 µM. The CC50 at 48 h in series [2] was 284 µM.
As for `CC(=O)c1c(O)c(C)c(O)c2c1OC1=CC(=O)/C(=C(/C)NCC(=O)O)C(=O)[C@]12C`, the selectivity ratio in series [1] was determined as 18.4. Further, the EC50 in the series with Influenza A virus was determined as 10.7 µM. The CC50 at 48 h in series [2] worked out at 197 µM.
Take `CC(=O)c1c(O)c(C)c(O)c2c1OC1=CC(=O)/C(=C(/C)Nc3cccc(Br)c3)C(=O)[C@]12C`: the selectivity ratio in series [1] was 10. The EC50 in the series on Influenza A virus (Influenza A virus, pdm09, MDCK) came to 9.8 µM. For the same molecule, in series [2], the CC50 at 48 h is 97.8 µM.
For `CC(=O)c1c(O)c(C)c(O)c2c1OC1=Cc3c(c(C)nn3-c3ccccc3)[C@@H](O)[C@@]12C`, in that order: 13.2, 6 µM and 78.9 µM.
The corresponding values for `CC(=O)c1c(O)c(C)c(O)c2c1OC1=CC(=O)/C(=C(/C)NCCC(=O)O)C(=O)[C@]12C` are 1, 400 µM and 400 µM.
Consider `CC[N+](C)(CC)CCN/C(C)=C1\C(=O)C=C2Oc3c(C(C)=O)c(O)c(C)c(O)c3[C@@]2(C)C1=O`, for which the selectivity ratio in series [1] was 21.9. In addition, the EC50 with Influenza A virus (Influenza A virus, pdm09, MDCK) worked out at 5.5 µM. Moreover, in series [2], the CC50 at 48 h turned out to be 121 µM.
The corresponding values for `CC(=O)c1c(O)c(C)c(O)c2c1OC1=CC(=O)/C(=C(/C)Nc3cccc(F)c3)C(=O)[C@]12C` are 8.8, 4 µM and 35.3 µM.
For `CC(=O)c1c(O)c(C)c(O)c2c1OC1=CC(=O)/C(=C(/C)Nc3ccc(F)cc3)C(=O)[C@]12C`, in that order: 3.9, 90.4 µM and 350 µM.
The corresponding values for `CC(=O)c1c(O)c(C)c(O)c2c1OC1=CC(=O)/C(=C(/C)Nc3ccc(Br)cc3)C(=O)[C@]12C` are 5.1, 30.4 µM and 154 µM.
For the molecule `CC(=O)c1c(O)c(C)c(O)c2c1OC1=CC(=O)/C(=C(/C)NCC(F)(F)C(F)F)C(=O)[C@]12C`, the selectivity ratio in series [1] was found to be 10.2. In addition, in the series with Influenza A virus (Influenza A virus, pdm09, MDCK), the EC50 is 38.9 µM. Besides, the CC50 at 48 h in series [2] worked out at 397 µM.
The corresponding values for `CC(=O)C1=C(O)C=C2O[C@]34O[C@@]3(C(C)=O)C(=O)C(C)=C(O)[C@]4(O)[C@@]2(C)C1=O` are 37.3, 5.1 µM and 190 µM.
Regarding `CC(=O)c1c(O)c(C)c(O)c2c1OC1=CC(=O)/C(=C(/C)Nc3ccc(Br)cc3)C(=O)[C@@]12C`, the selectivity ratio in series [1] was 9.6. Also, in the series on Influenza A virus (Influenza A virus, pdm09, MDCK), the EC50 was found to be 20.2 µM. Moreover, the CC50 at 48 h in series [2] was determined as 193 µM.
Turning to `CC(=O)c1c(O)c(C)c(O)c2c1OC1=CC(=O)/C(=C(/C)Nc3cccc(Br)c3)C(=O)[C@@]12C`, in series [1], the selectivity ratio turned out to be 3.2. Besides, the EC50 with Influenza A virus (Influenza A virus, pdm09, MDCK) was 10.4 µM. Moreover, the CC50 at 48 h in series [2] amounted to 33.6 µM.
For `NC(=O)c1ncn([C@@H]2O[C@H](CO)[C@@H](O)[C@H]2O)n1` [RIBAVIRIN], in that order: > 81, 24.6 µM and > 2000 µM.
In the case of `CC(=O)C1=C(O)C=C2O[C@]34O[C@@]3(C(C)=O)C(=O)C(C)=C(O)[C@]4(O)[C@]2(C)C1=O`, in series [1], the selectivity ratio came out at 8. Also, in the series with Influenza A virus (Influenza A virus, pdm09, MDCK), the EC50 is 27.7 µM. For the same molecule, the CC50 at 48 h in series [2] was 221 µM.
For `CC(=O)c1c(O)c(C)c(O)c2c1OC1=Cc3c(c(C)nn3-c3ccccc3)C(=O)[C@@]12C`, in series [1], the selectivity ratio turned out to be 12.4. The EC50 in the series on Influenza A virus (Influenza A virus, pdm09, MDCK) was 62.2 µM. The CC50 at 48 h in series [2] worked out at 769 µM.
The corresponding values for `CC(=O)c1c(O)c(C)c(O)c2c1OC1=CC(=O)/C(=C(/C)Nc3cccc(F)c3)C(=O)[C@@]12C` are 4.8, 12.7 µM and 61.3 µM.
In the case of `CC(=O)c1c(O)c(C)c(O)c2c1OC1=Cc3c(c(C)nn3-c3ccccc3)[C@@H](O)[C@]12C`, the selectivity ratio in series [1] amounted to 6.8. Also, the EC50 in the series on Influenza A virus (Influenza A virus, pdm09, MDCK) was 10.5 µM. In series [2], the CC50 at 48 h was 71.8 µM.
For `CC(=O)c1c(O)c(C)c(O)c2c1OC1=Cc3c(c(C)nn3-c3ccccc3)C(=O)[C@]12C`, in series [1], the selectivity ratio was 9. The EC50 in the series on Influenza A virus (Influenza A virus, pdm09, MDCK) is 57.8 µM. The CC50 at 48 h in series [2] was found to be 522 µM.
With `CC(=O)C1=C(O)C=C2Oc3c(C(C)=O)c(O)c(C)c(O)c3[C@@]2(C)C1=O` [(+)-USNIC ACID], the IC50 (commonly the midpoint of a concentration-inhibition curve) in the series on RAW264.7 [3] was 4.7 µM; with RAW264.7 [4] it was 12.8 µM. For the same molecule, the selectivity ratio in series [5] was 3; in series [1], 5.9. Moreover, the EC50 in the series with Influenza A virus was found to be 51.7 µM. The CC50 at 48 h in series [2] worked out at 305 µM.
Regarding `CC(=O)C1=C(O)C=C2Oc3c(C(C)=O)c(O)c(C)c(O)c3[C@]2(C)C1=O` [(-)-USNIC ACID], in series [1], the selectivity ratio turned out to be 14.4. Further, the EC50 in the series with Influenza A virus (Influenza A virus, pdm09, MDCK) is 14.5 µM. In addition, the CC50 at 48 h in series [2] came out at 209 µM.
For `CC[N+](C)(CC)CCN/C(C)=C1\C(=O)C=C2Oc3c(C(C)=O)c(O)c(C)c(O)c3[C@]2(C)C1=O`, in that order: 2.7, 12.5 µM and 34.2 µM.
As for `CC(=O)c1c(O)c(C)c(O)c2c1OC1=CC(=O)/C(=C(/C)NCC(F)(F)C(F)F)C(=O)[C@@]12C`, in series [1], the selectivity ratio turned out to be 19.4. Moreover, the EC50 in the series on Influenza A virus (Influenza A virus, pdm09, MDCK) stood at 1.6 µM. In addition, the CC50 at 48 h in series [2] was determined as 31.1 µM.
On to `CC(=O)c1c(O)c(C)c(O)c2c1OC1=CC(=O)/C(=C(/C)Nc3ccc(F)cc3)C(=O)[C@@]12C`, for which the selectivity ratio in series [1] turned out to be 8.8. Moreover, the EC50 with Influenza A virus (Influenza A virus, pdm09, MDCK) was 23.6 µM. The CC50 at 48 h in series [2] was 208 µM.
The corresponding values for `CC(=O)c1c(O)c(C)c(O)c2c1OC1=CC(=O)/C(=C(/C)Nc3ccc(Cl)cc3)C(=O)[C@@]12C` are 6.9, 25.1 µM and 172 µM.
Take `CC(=O)c1c(O)c(C)c(O)c2c1OC1=CC(=O)/C(=C(/C)NCC(=O)O)C(=O)[C@@]12C`: in series [1], the selectivity ratio came out at 6. The EC50 in the series with Influenza A virus stood at 11.2 µM. In series [2], the CC50 at 48 h was found to be 67.3 µM.
In the case of `CC(=O)c1c(O)c(C)c(O)c2c1OC1=CC(=O)/C(=C(/C)NCCC(=O)O)C(=O)[C@@]12C`, the selectivity ratio in series [1] was found to be 23.5. In addition, the EC50 in the series with Influenza A virus (Influenza A virus, pdm09, MDCK) is 6.9 µM. In addition, in series [2], the CC50 at 48 h was 162 µM.
For the molecule `CC(=O)c1c(O)c(C)c(O)c2c1OC1=CC(=O)/C(=C(/C)Nc3ccc(Cl)cc3)C(=O)[C@]12C`, the selectivity ratio in series [1] was found to be 11.7. The EC50 with Influenza A virus (Influenza A virus, pdm09, MDCK) worked out at 13.1 µM. Moreover, the CC50 at 48 h in series [2] worked out at 153 µM.
